Most compounds without a hit are left out; they make up all but 3.3% or so of the library.
NRP1-CendR mod – modulators of CendR peptide binding to NRP-1, primary screen, biochemical, fluorescence polarization, uHTS | FAM-RPARPAR peptide binding to NRP-1 | inhibition, % at 25 µM | 0.85% of 360,000 active;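 active = inhibition or corrected inhibition above about 18%, plus a signal ratio from 0.5 to 1.5, limit read from the data, passing the limit was not always enough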
SENP7 inh – SENP7 protease inhibitors, primary screen, biochemical, luminescence, uHTS; inhibition, % at 5 µM; 1.5% of 330,000 active; Sentrin-specific protease 7 (Homo sapiens), Q9BQF6; recombinant SENP7, Z-RLRGG-aminoluciferin luminescence, 40 min;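 active = inhibition above about 50% at the single test dose, limit read from the data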
SENP8 block-1 – human SENP8 protease inhibitors, primary screen, biochemical, fluorescence, Nedd8 protein substrate, uHTS. Sentrin-specific protease 8 (Homo sapiens), Q96LD8. recombinant SENP8. inhibition, % at 20 µM. 0.64% of 360,000 active. AID 602440, 2012; in the data active = inhibition mostly above about 40%, no sharp cut-off; inactive = mostly below about 27%
SENP8 block-2 – SENP8 protease inhibitors, primary screen, biochemical, luminescence; purified SENP8, Z-RLRGG-aminoluciferin cleavage; inhibition, % at 10 µM; 1.2% of 330,000 active; in the data active = inhibition above about 50%
SENP6 inh – SENP6 protease inhibitors, primary screen, biochemical, luminescence, uHTS; Sentrin-specific protease 6 (Homo sapiens), Q9GZR1; Recombinant SENP6 catalytic domain, aminoluciferin luminescence; inhibition, % at 10 µM; 1.8% of 330,000 active; AID 2599, 2010;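 active = inhibition above about 50% at the single tested dose, limit read from the data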
Target sequence (Q9GZR1 628-1112 limits assumed): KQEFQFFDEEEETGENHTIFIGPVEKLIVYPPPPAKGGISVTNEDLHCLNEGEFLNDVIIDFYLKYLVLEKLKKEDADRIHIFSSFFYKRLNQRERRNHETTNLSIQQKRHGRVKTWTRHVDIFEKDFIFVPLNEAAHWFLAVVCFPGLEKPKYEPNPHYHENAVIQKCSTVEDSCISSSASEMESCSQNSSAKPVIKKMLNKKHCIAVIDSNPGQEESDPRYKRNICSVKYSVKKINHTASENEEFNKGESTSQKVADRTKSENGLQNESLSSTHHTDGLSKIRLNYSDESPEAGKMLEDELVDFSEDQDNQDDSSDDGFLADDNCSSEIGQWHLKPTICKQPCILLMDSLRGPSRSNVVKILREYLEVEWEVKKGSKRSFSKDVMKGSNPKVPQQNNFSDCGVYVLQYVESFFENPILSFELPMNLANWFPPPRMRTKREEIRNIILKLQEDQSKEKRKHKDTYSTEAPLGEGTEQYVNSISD
SENP1 inh – human SENP1 catalytic domain inhibitors, primary screen, biochemical, FRET, uHTS; AID 624204, 2012; inhibition, % at 10 µM; recombinant SENP1 catalytic domain, CyPet-SUMO1-YPet FRET cleavage; 0.21% of 360,000 active; Sentrin-specific protease 1 (Homo sapiens), Q9P0U3;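 active = inhibition at least 30% at 10 µM, raw YFP signal under a set limit, fluorescence ratio 0.5 to 1.5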
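Test system: human SENP1 catalytic domain; medium: Tris pH 8 buffer plus EDTA, NaCl, BME, BSA, NP40, catalase; incubation: 50 min reaction at room temperature; technique: FRET, CFP and YFP emission; controls: no-enzyme low control and enzyme-plus-DMSO high control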
Numbers stand for hits; i = inactive; nt = not tested or not shown.

SMILES	NRP1-CendR mod	SENP7 inh	SENP8 block-1	SENP8 block-2	SENP6 inh	SENP1 inh
CCSC1OC(C(COC(C)=O)OC(C)=O)C(OC(C)=O)C1NC(C)=S (stereo unspecified)	i	nt	i	nt	nt	i
CCOC(=O)Nc1cccc(Nc2ccccc2)c1	i	i	i	i	i	i
Cc1ccc2c(NCc3ccco3)nc(NC(C)C)nc2c1	i	nt	i	nt	nt	i
COc1cccc2oc3cc(C#Cc4ccccn4)ccc3c(=O)c12	nt	i	nt	i	i	nt
COc1ccc(CNC(=O)c2c(N)n(CCCN3CCOCC3)c3nc4ccccc4nc23)cc1	i	i	i	71.0	68.4	i
CC(=O)Nc1ccc(NC(=O)COC(=O)C2CCCCC2)cc1	24	i	i	i	i	i
CCc1c(C)nc2ncnn2c1N1CCCC(C(=O)Nc2ccc(NC(C)=O)cc2)C1 (stereo unspecified)	29.2	i	i	i	i	i
O=C(Nc1ccc(S(=O)(=O)O)cc1)c1ccc2c(c1)S(=O)(=O)c1ccccc1C2=O	i	i	i	i	i	i
O=C(Cc1ccccc1Cl)c1ccccc1	i	nt	i	nt	nt	i
Cc1[nH]n(-c2ccc(Cl)cc2)c(=O)c1N=Nc1cccnc1	i	i	43	i	i	i
O=C(COC(=O)c1ccc(Br)cc1)NCCc1ccccc1	i	i	i	i	i	i
NS(=O)(=O)c1ccc(N=Nc2ccc(=O)[nH]c2O)cc1	i	nt	63.8	nt	nt	i
CC(=O)Oc1ccc2c(=O)c(-c3ccccc3)coc2c1	i	59	i	i	i	i
O=C(Nc1ccc(O)c(C(=O)O)c1)Oc1ccccc1	i	56	i	60	76	i
COc1cccc2c1C(=O)c1c(O)c3c(c(O)c1C2=O)C[C@@](O)(C(=O)CO)C[C@@H]3O[C@H]1C[C@H](N)[C@H](O)[C@H](C)O1	i	i	i	i	i	96.6
Cc1ccc(NC(=O)c2ccc(OCC3CCCO3)cc2)c(C)c1 (stereo unspecified)	i	i	i	i	i	i
OCCOCCn1c(C(CO)Nc2nc(-c3cccc(Br)c3)cs2)nc2ccccc21 (stereo unspecified)	23	i	i	i	i	i
CC(C)(C)OC(=O)N1CCC(NC(=O)c2nc[nH]c2C(=O)N2CCc3ccccc3C2)CC1	30.0	i	i	i	i	i
CC(=O)NC(C)(c1ccccc1)c1nc(-c2ccc(N(C)C)cc2)cs1 (stereo unspecified)	i	nt	i	nt	nt	i
O=C(Nc1cc([N+](=O)[O-])ccc1O)c1cccc(C(=O)Nc2cc([N+](=O)[O-])ccc2O)c1	i	nt	i	nt	nt	i
CCCN(CCC)S(=O)(=O)c1ccc(C(=O)Nc2nnc(-c3cc(OC)cc(OC)c3)o2)cc1	25	i	i	i	i	i
CN1C(C(=O)c2ccccc2)=C(N)c2ccccc2S1(=O)=O	i	i	i	i	i	i
CC1(c2nnc(Cc3ccccc3)o2)CC(c2cccc(Cl)c2)=NO1 (stereo unspecified)	27.5	i	i	i	i	i
CC1Cc2ccccc2N1S(=O)(=O)c1cccc(C(=O)N2CCN(c3ncccn3)CC2)c1 (stereo unspecified)	35.0	i	i	i	i	i
CCc1ccccc1CC1CN(Cc2ccccc2)Cc2ccccc2N1c1ccc(OC)cc1 (stereo unspecified)	i	nt	i	nt	nt	i
Cc1ccc(S(=O)(=O)N2C[C@H]3C(=O)C[C@@H](c4ccccc4)N(S(=O)(=O)c4ccc(C)cc4)[C@H]3C[C@H]2c2cccs2)cc1	i	nt	i	nt	nt	i
O=S(=O)(c1cccs1)N1CCCCC1	35	nt	i	nt	nt	i
CC(=O)c1ccc(N2CCN(C(=O)/C=C/c3ccc(S(=O)(=O)N4CCOCC4)cc3)CC2)cc1	26	i	i	i	i	i
O=CC1=C(c2ccccc2)Oc2ccccc2O1	i	i	i	i	i	i

Assay outcomes from PubChem.
